Source: ChEMBL document CHEMBL1137002, “Synthesis and electrochemistry of 2-ethenyl and 2-ethanyl derivatives of 5-nitroimidazole and antimicrobial activity against Giardia lamblia” (J Med Chem, 2009)
The source made the active and inactive calls. The rule behind the calls is not given here.

Key:
Giardia intestinalis [1] = experiment: Antigiardial activity against metronidazole-resistant Giardia lamblia isolate 713 trophozoite after 2 days by bactiter-glo viability assay; type: functional, organism-based; details: Giardia duodenalis, isolate 713, 48 h
Outline: (§1)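 Trophozoites from mid-log cultures in TYI-S-33 with 10% bovine serum and 1 mg/mL bovine bile, grown anaerobically. Mz-resistant lines kept on 50 μM Mz but grown without it for 2–3 days beforehand. 1000–2000 cells/well, 1:3 serial dilutions, final 20 μM to 0.4 nM. 2 days at 37 °C anaerobically. ATP luminescence read-out. EC50 taken by graphic extrapolation of concentration–response curves. Mean ± SE of three experiments.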

Giardia intestinalis [2] = experiment: Antigiardial activity against Giardia lamblia trophozoites isolates after 2 days by bactiter-glo viability assay; type: functional, organism-based; details: Giardia duodenalis, 48 h
HeLa = experiment: Cytotoxicity against human HeLa cells after 2 days by Alamar blue assay; type: cell-based; details: 48 h
[3] = Therapeutic index, ratio of IC50 for human HeLa cells to EC50 for Giardia lamblia trophozoites isolates; type: cell-based; details: read-out: Ratio IC50/EC50
Giardia intestinalis [4] = experiment: Antigiardial activity against metronidazole-sensitive Giardia lamblia isolate 713 trophozoite after 2 days by bactiter-glo viability assay; type: functional, organism-based; details: Giardia duodenalis, isolate 713, 48 h; outline: as §1
Giardia intestinalis [5] = experiment: Antigiardial activity against metronidazole-resistant Giardia lamblia isolate 106 trophozoite after 2 days by bactiter-glo viability assay; type: functional, organism-based; details: Giardia duodenalis, isolate 106, 48 h; outline: as §1
Giardia intestinalis [6] = experiment: Antigiardial activity against metronidazole-sensitive Giardia lamblia isolate 106 trophozoite after 2 days by bactiter-glo viability assay; type: functional, organism-based; details: Giardia duodenalis, isolate 106, 48 h; outline: as §1
Giardia intestinalis [7] = experiment: Antigiardial activity against Giardia lamblia GS/M trophozoites infected in C57BL/6 mouse assessed as reduction in live trophozoite number in small intestine at 10 mg/kg, po administered as 5 doses for 3 days relative to control; type: functional; details: for Activity: Giardia duodenalis
Outline: (§2)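 Adult C57BL/6 mice infected orally with G. lamblia GS/M trophozoites; from 2 days post-infection, five oral gavage doses over 3 days (10 or 2 mg/kg), with controls given methylcellulose/PBS vehicle. Day 5: whole small intestine opened, placed in PBS on ice 10 min, shaken, and live trophozoites counted by hemocytometer under phase contrast. Mean ± SE of 3–7 animals; t test versus vehicle controls, p < 0.05.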

Giardia intestinalis [8] = experiment: Antigiardial activity against Giardia lamblia GS/M trophozoites infected in C57BL/6 mouse assessed as reduction in live trophozoite number in small intestine at 2 mg/kg, po administered as 5 doses for 3 days; type: functional, organism-based; set-up: dose 2 mg/kg; details: Giardia duodenalis; outline: as §2
Giardia intestinalis [9] = experiment: Antigiardial activity against Giardia lamblia GS/M trophozoites infected in C57BL/6 mouse assessed as parasite eradication in small intestine at 10 mg/kg, po administered as 5 doses for 3 days; type: functional, organism-based; set-up: dose 10 mg/kg; details: Giardia duodenalis; outline: as §2
Mus musculus = experiment: Toxicity in C57BL/6 mouse at 10 mg/kg, po after 3 days; type: organism-based; set-up: dose 10 mg/kg, route oral; details: in vivo, 72 h
Outline: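 G. lamblia GS/M-infected adult C57BL/6 mice were watched for clinically observable untoward effects across the 3-day treatment period, which consisted of five oral gavage doses at 10 mg/kg in methylcellulose/PBS given from day 2 after infection.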

SMILES | EC50 (Giardia intestinalis [1]) | EC50 (Giardia intestinalis [2]; read-out: pEC50 (converted)) | IC50 (HeLa) | selectivity ratio [3] | EC50 (Giardia intestinalis [4]) | EC50 (Giardia intestinalis [5]) | EC50 (Giardia intestinalis [6]) | Activity (Giardia intestinalis [7]) | Activity (Giardia intestinalis [8]) | Activity (Giardia intestinalis [9]) | Activity (Mus musculus) | EC50 (Giardia intestinalis [2]; read-out: EC50) | fold change (FC) (Giardia intestinalis [7])
Cn1c([N+](=O)[O-])cnc1C(Br)C(Br)c1ccc(Br)cc1 (configuration not stated) | 182 nM | 347 nM | 7940 nM | 23 | 479 nM | 214 nM | 2880 nM |  |  |  |  |  | 
CC(=O)OC(c1ccc(C)cc1)C(OC(C)=O)c1ncc([N+](=O)[O-])n1C (configuration not stated) | 174 nM | 316 nM | > 100000 nM | > 319 | 5130 nM | 513 nM | 3090 nM |  |  |  |  |  | 
Cn1ccnc1/C=C/c1ncc([N+](=O)[O-])n1C | 51.3 nM | 75.9 nM | 91200 nM | 1200 | 1170 nM | 87.1 nM | 251 nM | Active | Active | Active | Non-toxic |  | 
Cn1c([N+](=O)[O-])cnc1/C=C/c1ccc2ccccc2c1 |  | 60.3 nM |  | 1620 |  |  |  |  |  |  |  |  | 
Cn1c([N+](=O)[O-])cnc1/C=C/c1ccccc1Cl | 30.2 nM | 72.4 nM | > 100000 nM | > 1380 | 115 nM | 60.3 nM | 251 nM |  |  |  |  |  | 
Cn1c([N+](=O)[O-])cnc1/C=C/c1cccc(Cl)c1 |  | 21.9 nM | 30200 nM | 1380 |  |  |  |  |  |  |  |  | 
COc1ccc(/C=C/c2ncc([N+](=O)[O-])n2C)c(OC)c1OC |  | 617 nM | > 100000 nM | > 162 |  |  |  |  |  |  |  |  | 
Cc1ccc(C(Br)C(Br)c2ncc([N+](=O)[O-])n2C)cc1 (configuration not stated) |  | 64.6 nM | 11200 nM | 174 |  |  |  |  |  |  |  |  | 
CCOC(OCC)c1ccc(/C=C/c2ncc([N+](=O)[O-])n2C)cc1 | 32.4 nM | 52.5 nM |  | 1860 | 708 nM | 64.6 nM | 200 nM |  |  |  |  |  | 
Cn1c([N+](=O)[O-])cnc1/C=C/c1ccccc1 | 20.4 nM | 38.9 nM | > 100000 nM | > 2570 | 525 nM | 55 nM | 398 nM | Active |  | Active | Non-toxic |  | 
Cn1c([N+](=O)[O-])cnc1/C=C/c1ccsc1 | 24.5 nM | 97.7 nM | > 100000 nM | > 1020 | 1050 nM | 91.2 nM | 389 nM |  |  |  | Non-toxic |  | 
Cn1c([N+](=O)[O-])cnc1/C=C/c1cccc(I)c1 |  | 93.3 nM |  | 339 |  |  |  |  |  |  |  |  | 
Cn1c([N+](=O)[O-])cnc1/C=C/c1ccc(Cl)cc1 | 36.3 nM | 52.5 nM | 91200 nM | 1740 | 145 nM | 72.4 nM | 257 nM |  |  |  |  |  | 
Cc1ccc(/C=C/c2ncc([N+](=O)[O-])n2C)cc1 |  | 162 nM | > 100000 nM |  |  |  |  |  |  |  |  |  | 
Cn1c([N+](=O)[O-])cnc1/C=C/c1ccccc1-c1ccccc1 | 347 nM | 851 nM | > 100000 nM | > 117 | 4570 nM | 537 nM | 1230 nM |  |  |  |  |  | 
Cn1c([N+](=O)[O-])cnc1CCc1ccc(Br)cc1 |  | 1150 nM |  | 85 |  |  |  |  |  |  |  | 1150 nM | 
Cn1c([N+](=O)[O-])cnc1/C=C/c1ccccc1Br | 18.2 nM | 49 nM | 72400 nM | 1480 | 117 nM | 41.7 nM | 282 nM |  |  |  |  |  | 
Cn1c([N+](=O)[O-])cnc1/C=C/c1cccc(Br)c1 | 32.4 nM | 46.8 nM | 87100 nM | 1860 | 126 nM | 42.7 nM | 115 nM |  |  |  |  |  | 
Cc1ccccc1/C=C/c1ncc([N+](=O)[O-])n1C |  | 69.2 nM |  | 1350 |  |  |  |  |  |  |  |  | 

SMILES | EC50 (Giardia intestinalis [1]) | EC50 (Giardia intestinalis [2]; read-out: pEC50 (converted)) | IC50 (HeLa) | selectivity ratio [3] | EC50 (Giardia intestinalis [4]) | EC50 (Giardia intestinalis [5]) | EC50 (Giardia intestinalis [6]) | Activity (Giardia intestinalis [7]) | Activity (Giardia intestinalis [8]) | Activity (Giardia intestinalis [9]) | Activity (Mus musculus) | EC50 (Giardia intestinalis [2]; read-out: EC50) | fold change (FC) (Giardia intestinalis [7])
Cn1c([N+](=O)[O-])cnc1/C=C/c1cccc2ccccc12 |  |  | 100000 nM | 1000 |  |  |  |  |  |  |  | 100 nM | 
Cc1ncc([N+](=O)[O-])n1CCO [METRONIDAZOLE] | 1480 nM |  |  |  | 44700 nM | 3980 nM | 25700 nM |  | inactive | inactive |  | 2630 nM | 1000
Cn1c([N+](=O)[O-])cnc1/C=C/c1cccc(F)c1 | 25.7 nM | 40.7 nM | > 100000 nM | > 2460 | 123 nM | 30.9 nM | 93.3 nM | Active | Active | Active | Non-toxic |  | 
Cn1c([N+](=O)[O-])cnc1/C=C/c1ccc(OC(F)(F)F)cc1 |  | 741 nM | 83200 nM | 112 |  |  |  |  |  |  |  |  | 
COc1cccc(/C=C/c2ncc([N+](=O)[O-])n2C)c1 |  | 155 nM | > 100000 nM | > 646 |  |  |  |  |  |  |  |  | 
Cn1c([N+](=O)[O-])cnc1/C=C/c1ccc(Br)cc1 | 8.13 nM | 49 nM | 72400 nM | 1480 | 91.2 nM | 72.4 nM | 200 nM | inactive | inactive |  | Non-toxic |  | 
Cn1c([N+](=O)[O-])cnc1/C=C/c1ccccc1I |  | 60.3 nM | > 100000 nM | > 1660 |  |  |  |  |  |  |  |  | 
Cn1c([N+](=O)[O-])cnc1/C=C/c1ccc(Cl)cc1Cl |  | 234 nM | > 100000 nM | > 427 |  |  |  |  |  |  |  |  | 
Cc1cccc(/C=C/c2ncc([N+](=O)[O-])n2C)c1 |  | 39.8 nM | 30900 nM | 776 |  |  |  |  |  |  |  |  | 
Cn1c([N+](=O)[O-])cnc1/C=C/c1cccs1 |  | 81.3 nM | 91200 nM | 1120 |  |  |  |  |  |  |  |  | 
CC(=O)OC(c1ccc(Br)cc1)C(OC(C)=O)c1ncc([N+](=O)[O-])n1C (configuration not stated) |  | 224 nM |  | 436 |  |  |  |  |  |  |  |  | 
Cn1c([N+](=O)[O-])cnc1CCc1ccccc1 | 102 nM | 209 nM | > 100000 nM | > 474 | 5010 nM | 174 nM | 2570 nM |  |  |  | Non-toxic |  | 
Cn1c([N+](=O)[O-])cnc1C(O)C(O)c1ccc(Br)cc1 (configuration not stated) |  | 447 nM | 91200 nM | 208 |  |  |  |  |  |  |  |  | 
Cc1ccc(CCc2ncc([N+](=O)[O-])n2C)cc1 |  | 282 nM | > 100000 nM | > 357 |  |  |  |  |  |  |  |  | 
Cn1c([N+](=O)[O-])cnc1/C=C/c1ccco1 | 20.4 nM | 33.9 nM |  | 2750 | 490 nM | 35.5 nM | 363 nM | Active |  | Active | Non-toxic |  | 
Cc1cc(C)c(/C=C/c2ncc([N+](=O)[O-])n2C)c(C)c1 | 229 nM | 339 nM |  | 32 | 1290 nM | 204 nM | 427 nM |  |  |  |  |  | 
Cn1c([N+](=O)[O-])cnc1/C=C/c1ccc2c(c1)OCO2 |  | 69.2 nM | 74100 nM | 1070 |  |  |  |  |  |  |  | 69 nM | 
Cc1ccc(C(O)C(O)c2ncc([N+](=O)[O-])n2C)cc1 (configuration not stated) |  | 832 nM | > 100000 nM | > 120 |  |  |  |  |  |  |  |  | 
